Published values pooled from the literature.
Protocols differ between the studies behind these lines.
Cell line: MCF7
Read-out: cell growth or viability

| SMILES | test | conditions | endpoint | result |
| --- | --- | --- | --- | --- |
| O=C(NCc1cn(Cc2ccc(Br)cc2)nn1)Nc1ccccc1Br | CCK-8 | 50 µM, 48 h | viability | 84.7% |
| COc1ccc(NC(=O)NCc2cn(Cc3ccccc3C)nn2)cc1 | CCK-8 | 50 µM, 72 h | viability | 98.7% |
| O=C(Nc1ccc(Cl)cc1)Nc1ccc(-c2cn(Cc3ccc(Br)cc3)nn2)cc1 | CCK-8 | 50 µM, 72 h | viability | 97.8% |
| COc1cc(C=NNC(=O)c2nc3ccccc3s2)ccc1OS(C)(=O)=O | MTT | 100 µM, 48 h | cell death | 49.1% |
| C[C@H](Nc1ccc2c(c1)OCCn1cc(N3C(=O)OC[C@H]3C(F)F)nc1-2)C(N)=O | ATP luminescence | 5 days | EC50 | 0.129 µM |
| COc1ccc(NC(=O)Nc2cccc(-c3cn(Cc4cccc(Cl)c4)nn3)c2)cc1 | CCK-8 | 50 µM, 48 h | viability | 103% |
| CCOc1ccc(-c2cc(C(=O)O)c(-c3ccc(Cl)cc3)o2)cc1 | MTT | 48 h | EC50 | 170 µM |
| COc1ccc(NC(=O)Nc2cccc(-c3cn(Cc4ccccc4C)nn3)c2)cc1 | CCK-8 | 50 µM, 48 h | viability | 94.8% |
| COCCC(=O)Nc1ccccc1/N=c1\cc(-c2ccc3nc(N)oc3c2)oc2ccccc12 | CCK-8 | 1 µM | inhibition | 7.99% |
| COc1ccc(NC(=O)NCc2cn(Cc3ccc(Cl)cc3)nn2)cc1 | CCK-8 | 50 µM, 72 h | viability | 95.3% |
| COc1ccc2/c(=N/c3ccccc3NC(=O)N3CCOCC3)cc(-c3ccc4c(c3)OCCO4)oc2c1 | CCK-8 | 1 µM | inhibition | 7.65% |
| CCc1nc(C(N)=O)c(Nc2ccc(N3CCC(N4CCN(C)CC4)CC3)c(OC)c2)nc1NC1CCOCC1 |  | 72 h | GI50 | 0.406 µM |
| COc1ccc(NC(=O)NCc2cn(Cc3ccc(Br)cc3)nn2)cc1 | CCK-8 | 50 µM, 48 h | viability | 87.8% |
| O=C(Nc1ccc(-c2cn(Cc3ccc(Br)cc3)nn2)cc1)Nc1ccccc1Br | CCK-8 | 50 µM, 48 h | viability | 92.9% |
| Cc1n[nH]c2ccc3nc(-c4ccc(C(=O)NCCN(C)C)cc4)c4c(c3c12)CCCCC4 |  | 72 h | GI50 | 5.25 µM |
| NCCC(=O)Nc1ccccc1/N=c1\cc(-c2ccc3oc(N)nc3c2)oc2ccccc12 | CCK-8 | 1 µM | inhibition | 6% |
| COc1ccc(NC(=O)Nc2ccc(-c3cn(Cc4ccc(Br)cc4)nn3)cc2)cc1 | CCK-8 | 50 µM, 72 h | viability | 105% |
| O=C(Nc1cccc(-c2cn(Cc3ccc(Br)cc3)nn2)c1)Nc1ccccc1Br | CCK-8 | 50 µM, 48 h | viability | 89.7% |
| CCCS(=O)(=O)Oc1cc(C=NNC(=O)c2nc3ccccc3s2)ccc1OC | MTT | 100 µM, 48 h | cell death | 26.3% |

| SMILES | test | conditions | endpoint | result |
| --- | --- | --- | --- | --- |
| O=C(NCc1cn(Cc2cccc(Cl)c2)nn1)Nc1ccc(Cl)cc1 | CCK-8 | 50 µM, 72 h | viability | 87.2% |
| O=C(NN=Cc1ccc(O)cc1)c1nc2ccccc2s1 | MTT | 100 µM, 48 h | cell death | 38.1% |
| O=C(Nc1ccc(Cl)cc1)Nc1cccc(-c2cn(Cc3ccc(Cl)cc3)nn2)c1 | CCK-8 | 50 µM, 72 h | viability | 98.2% |
| C[C@H](N)C(=O)Nc1ccccc1/N=c1\cc(-c2ccc3c(c2)OCO3)oc2ccccc12 | CCK-8 | 1 µM | inhibition | 8.48% |
| COc1ccc(NC(=O)Nc2cccc(-c3cn(Cc4ccc(C)cc4)nn3)c2)cc1 | CCK-8 | 50 µM, 72 h | viability | 104% |
| Cc1n[nH]c2ccc3nc(-c4ccc(C(=O)NCCN(C)C)cc4F)c4c(c3c12)CCCCC4 |  | 72 h | GI50 | 5.72 µM |
| NCC(=O)Nc1ccccc1/N=c1\cc(-c2ccc3c(c2)OCO3)oc2c(N)cccc12 | CCK-8 | 1 µM | inhibition | 7.42% |
| COc1cccc2c1C(=O)c1c(O)c3c(c(O)c1C2=O)C[C@@](O)(C(=O)CO)C[C@@H]3O[C@H]1C[C@H](N)[C@H](O)[C@H](C)O1 | MTT | 24 h | IC50 | 18.4 µM |
| O=c1[nH]cc(F)c(=O)[nH]1 | MTT | 100 µM, 48 h | cell death | 71.2% |
| CN(C)CCNC(=O)c1ccc(-c2nc3ccc4[nH]ncc4c3c3c2CCCC3)cc1 |  | 72 h | GI50 | 3.34 µM |
| NCCCCC(=O)Nc1ccccc1/N=c1\cc(-c2ccc3c(c2)OCO3)oc2ccccc12 | CCK-8 | 1 µM | inhibition | -4.92% |
| COc1cccc2c1C(=O)c1c(O)c3c(c(O)c1C2=O)C[C@@](O)(C(=O)CO)C[C@@H]3O[C@H]1C[C@H](N)[C@H](O)[C@H](C)O1 | MTT | 48 h | IC50 | 5.17 µM |
| CC(C)(C)c1cc(NC(=O)Nc2ccc(-c3cn4c(n3)sc3cc(OCCN5CCOCC5)ccc34)cc2)no1 |  | 72 h | GI50 | > 10 µM |
| COc1ccc(NC(=O)Nc2cccc(-c3cn(Cc4ccc(Cl)cc4)nn3)c2)cc1 | CCK-8 | 50 µM, 48 h | viability | 100% |
| NCCC(=O)Nc1cccc(/N=c2\cc(-c3ccc4c(c3)OCO4)oc3ccccc23)c1 | CCK-8 | 1 µM | inhibition | 15.7% |
| O=C(NCc1cn(Cc2ccc(Br)cc2)nn1)Nc1ccc(Cl)cc1 | CCK-8 | 50 µM, 48 h | viability | 89.8% |
| NCCC(=O)Nc1ccccc1/N=c1\cc(-c2ccc3nc(N)oc3c2)oc2ccc(O)cc12 | CCK-8 | 1 µM | inhibition | 12.1% |
| O=C(Nc1cccc(-c2cn(Cc3ccc(Cl)cc3)nn2)c1)Nc1ccccc1Br | CCK-8 | 50 µM, 48 h | viability | 89.5% |
